Experimental data as given in PubChem BioAssay AID504383 (The Scripps Research Institute Molecular Screening Center, 2011).
In all, about 2,500 compounds went through this assay and about 1,200 (48%) were called active.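 Rule for the calls: active = mean activation above the low control average plus 3 SD, as set in the primary screen (cut at about 12% in these data); inactive = the rest.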 So high a share suggests a set chosen from earlier hits. Some of the results follow.

The compounds below were run against Troponin I, cardiac muscle (Homo sapiens) + Troponin T, cardiac muscle (Homo sapiens) + Troponin C, slow skeletal and cardiac muscles (Homo sapiens) (UniProt P19429+P45379+P63316) (assay: calcium sensitizers of cardiac thin filaments – biochemical, IANBD-TnC fluorescence, triplicate, confirmation (AID 504383;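 note: 0% = DMSO at 0.472 mM calcium and 100% = DMSO at 2.9 mM calcium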)). Details: IANBD-labeled cardiac RTF, Ca2+ sensitivity fluorescence; at 7.2 µM; stronger effect = higher value; scaled from EC20 to saturating calcium; tested at EC20 calcium, 0.472 mM.
Method in brief: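 Test system: labelled regulated thin filament protein complex. Dosing: single nominal compound dose of 7.2 µM. Benchmarks: EC20 and EC100 calcium wells. Read-out basis: fluorescence gain scaled between EC20 and EC100 calcium controls. Probe or stimulus: submaximal calcium at 0.472 mM (EC20). Technique: fluorescence. Times: 15 min compound exposure, 25 °C.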

Row | SMILES | activation
1 | Cc1ccccc1-n1nnnc1SCC(C)C | 103% (active)
2 | O=C1c2ccccc2-c2onc3ccc(N4CCCC4)c1c23 | 9.75% (inactive)
3 | Cc1oc(-c2cc3c(cc2Cl)OCO3)nc1CN1CCCC(C(=O)N2CCOCC2)C1 (stereo unspecified) | 447% (active)
4 | Brc1ccc(C2=CC(c3cccs3)n3ncnc3N2)cc1 (stereo unspecified) | 8.78% (inactive)
5 | Cn1c(NC(=O)C[n+]2cc(-c3ccc(Cl)cc3)n3c2CCC3)cc(=O)n(C)c1=O | 5.8% (inactive)
6 | C[C@@H](C(=O)N1CCNCC1)n1cc(CCCN=C(N)N)nn1 | 107% (active)
7 | CCCc1cc(=O)[nH]c(SCC)n1 | 11.7% (active)
8 | N#CC(C#N)=C1C=C2C=C(N3CCCCCC3)CCC2CC1 (stereo unspecified) | 5.58% (inactive)
9 | N=c1oc2ccccc2cc1-c1nc(-c2ccccc2)cs1 | 4.19% (inactive)
10 | CCc1ccc[n+](-c2[nH]c(=O)sc2/C=N/NC([S-])=Nc2ccccc2)c1 | 49.2% (active)
11 | O=C(COc1ccc(Cl)cc1[N+](=O)[O-])N1CCCCC1 | 48.7% (active)
12 | CC1=C(C(=O)OCCCCCl)C(c2cc3c(cc2Br)OCO3)NC(=O)N1 (stereo unspecified) | 7.44% (inactive)
13 | CN(C)CCOc1ccccc1C(C)(C)C | 4.26% (inactive)
14 | CCn1cc([N+](=O)[O-])c(C(=O)Nc2ccn(Cc3ccccc3)n2)n1 | 19.6% (active)
15 | C[n+]1ccc(/C=C/c2c[nH]c3ccc(F)cc23)cc1 | 5.69% (inactive)
16 | Nc1ccc2c(O)cc(S(=O)(=O)O)cc2c1 | 16.8% (active)
17 | COc1ccc(N=Cc2sc(O)c3ccccc23)cc1 | 152% (active)
18 | CCN(C(=O)c1cc2ccccc2oc1=O)c1ccccc1 | 8.22% (inactive)
19 | CSc1nnc(-c2ccc(S(=O)(=O)N3CCCC3)cc2)n1C | -0.41% (inactive)
20 | O=C1N/C(=C\c2ccsc2)C(=O)N1Cc1ccc(F)cc1 | 4.06% (inactive)
21 | COc1ccccc1C(=O)NNC(=O)CCCN1C(=O)/C(=C/c2cccs2)SC1=S | 1.62% (inactive)
22 | CCO/C=C1\N=C(c2ccc(F)cc2)OC1=O | 4.72% (inactive)
23 | CN1CC=C2C(C#N)=C(N)C(C#N)(C#N)[C@H](c3cccc(Cl)c3)C2C1 (stereo partly specified) | 24.5% (active)

Row | SMILES | activation
24 | COC(=O)N1c2ccccc2CCc2ccccc21 | 8.65% (inactive)
25 | Nc1ccc2c(c1)C/C(=C/c1ccco1)C2=O | 22% (active)
26 | CCN(CC)c1ccc(/C=C(/C#N)c2nc3ccccc3[nH]2)c(OC(C)C)c1 | 127% (active)
27 | CC1(C)CC(=O)C(C=Nc2ccc(C(=O)c3ccccc3)cc2N=CC2=C(O)CC(C)(C)CC2=O)=C(O)C1 | 5.75% (inactive)
28 | CN1CCc2c(sc(/N=C/c3cccs3)c2C(N)=O)C1 | 2.64% (inactive)
29 | O=C(O)c1cc(-c2ccc(/C=C3/SC(=S)N(Cc4ccccc4)C3=O)o2)ccc1Cl | 5.81% (inactive)
30 | Nc1cnccc1C(=O)O | 26% (active)
31 | COc1cc(OC)cc(C(=O)NCC(=O)OC2CCOC2=O)c1 (stereo unspecified) | 17.4% (active)
32 | O=C(O)c1cccc2c1-c1c(cccc1[N+](=O)[O-])C2 | 1890% (active)
33 | CC(C)(C)OC(=O)NCCCC[C@@H](C(=O)N1CCN(C(=O)OC(C)(C)C)CC1)n1cc(CCC(=O)O)nn1 | 7.02% (inactive)
34 | C=CCNC(=S)N(CC=C)C1CCS(=O)(=O)C1 (stereo unspecified) | 6.54% (inactive)
35 | C/C(=N/NS(=O)(=O)c1ccccc1)c1ccc(NC(=O)C2CC2)cc1 | 20.7% (active)
36 | COc1ccccc1Nc1nc(N2CCOCC2)nc(N2CCOCC2)n1 | 7.77% (inactive)
37 | C/C(O)=c1/ccc2cccc3nc(C)nc1c23 | 62.2% (active)
38 | Cc1cccc(N2CCN(C(=O)Cn3nc(Cc4ccncc4)c4ccccc4c3=O)CC2)c1C | 25.3% (active)
39 | O=[n+]1c2c(n([O-])c3cc(F)c(N4CCCC4)cc31)CCCC2 | 259% (active)
40 | CCCn1c(=O)c(C(=O)NNC(=O)c2ccccc2[N+](=O)[O-])c(O)c2ccccc21 | 18.9% (active)
41 | COc1cc(C(=O)Nc2ccc(Cl)c(C(F)(F)F)c2)cc(OC)c1OC | 9.75% (inactive)
42 | COc1ccc(OC)c(/C=C2\N=C(c3ccccc3)OC2=O)c1 | 33.8% (active)
43 | CCN(CC)c1ccc2oc(=O)c(C)nc2c1 | 364% (active)
44 | CCOC(=O)/C(=C\c1ccc(N2CCC(c3ccccc3)=N2)cc1)C(C)=O | 8.5% (inactive)
45 | Cn1c(=O)c(NC2CCCCC2)c2c3c(cccc31)C(=O)c1ccccc1-2 | 9.43% (inactive)
46 | C/C(=N\Nc1nccnc1Cl)c1ccc(Cl)c(Cl)c1 | 5.84% (inactive)

Row | SMILES | activation
47 | COC(=O)Cn1cc(/C=C/c2cc[n+](C)cc2)c2ccccc21 | 16.8% (active)
48 | Cc1ccc(N2C(=O)[C@@H]3[C@H](C2=O)C2CCCN2[C@@H]3C(=O)c2ccccc2)cc1 (stereo partly specified) | 290% (active)
49 | CC(CC(=O)N1CCc2ccccc21)n1cccn1 (stereo unspecified) | 5.25% (inactive)
50 | COc1cc2c(cc1[N+](=O)[O-])-c1ccccc1C2 | 302% (active)
51 | CCCCCCSc1ccc([C@@H]2[C@H]3C(=O)N(CC)C(=O)[C@H]3[C@]3(C(=O)OC)CCCCN23)cc1OC | 6.92% (inactive)
52 | CCCN(CCC)CC(O)Cn1cc(/C=C/C(=O)c2cccs2)c2ccccc21 (stereo unspecified) | 11.6% (inactive)
53 | O=C1CC(c2cccc(Oc3ccccc3)c2)NC(=O)N1 (stereo unspecified) | 6.43% (inactive)
54 | CCCN(CCC)c1nc2c(C)cccn2c(=O)c1/C=C1/SC(=S)N(Cc2ccco2)C1=O | 3.6% (inactive)
55 | Cc1cc(Cl)ccc1OCC(=O)NCCOc1nc(N2CCOCC2)nc(N2CCOCC2)n1 | 6.88% (inactive)
56 | CCOC(=O)c1ccc(N=c2sc(C(=O)OC)cc(=O)n2CCCN2CCOCC2)cc1 | 4.75% (inactive)
57 | COc1cc(OC)c(C2N(c3ccc(Cl)c(Cl)c3)C(=O)C3CCCN32)cc1OC (stereo unspecified) | -2.98% (inactive)
58 | Cn1c(O)c(/C=N/NC(=O)c2cc3ccccc3cc2O)c2ccccc21 | 228% (active)
59 | COC(=O)CCCNC(=O)CCc1nnc(-c2ccc(-c3ccccc3)cc2)o1 | 10.8% (inactive)
60 | CC(C)c1ccc(NS(=O)(=O)c2cccc3cccnc23)cc1 | 446% (active)
61 | O=C(NCc1cccc(C(F)(F)F)c1)c1cccc2c1C(=O)c1ccc(N3CCC(Cc4ccccc4)CC3)cc1S2(=O)=O | 8.69% (inactive)
62 | Cc1ccc(-n2c(C)cc(C(=O)COC(=O)c3ccc[nH]c3=O)c2C)cc1 | 6.02% (inactive)
63 | CCCN1C(=O)c2ccccc2NC1c1ccc(O)c(OCC)c1 (stereo unspecified) | 14.5% (active)
64 | O=C(Nc1ccccc1)C1CC2CCCC(C1)C2=O (stereo unspecified) | 8.65% (inactive)
65 | CCN(C(=O)c1cnc(NC(C)C)cc1C(F)(F)F)c1ccc(Cl)cc1 | 4.41% (inactive)
66 | O=C(O)C1CCCCC1C(=O)Nc1ccc(-c2ccccc2)cc1 (stereo unspecified) | 8.12% (inactive)
67 | C#CC[N+](C)(C)CCCCCCCCCC | 45.3% (active)
68 | COc1ccc(OC)c(/C=c2\sc3nc(-c4cccs4)nn3c2=O)c1 | 9.45% (inactive)
69 | O=C1c2cccc3c(N4CCCCC4)ccc(c23)C(=O)N1c1ccccc1O | -0.04% (inactive)

Row | SMILES | activation
70 | CN1CCN(C2=CC3=CC(=C(C#N)C#N)CCC3CC2)CC1 (stereo unspecified) | 6.77% (inactive)
71 | CN1CCS/C1=C/C=C1/SC(=S)N(Cc2ccccc2)C1=O | 2.39% (inactive)
72 | CN(C)c1ccc2nc3c(=O)[nH]c(=O)nc-3n(CC(O)C(O)C(O)CO)c2c1 (stereo unspecified) | 10.2% (inactive)
73 | Cc1ccc(S(=O)(=O)Nc2ccc3ncccc3c2[N+](=O)[O-])cc1 | 11.6% (inactive)
74 | N#Cc1ccccc1NC(=O)CNc1ccc(Cl)c(C(F)(F)F)c1 | 8.37% (inactive)
75 | CCC[C@@H](CN1CCC[C@H]1CN1C(N)=NC[C@@H]1Cc1ccccc1)N1C[C@@H](Cc2ccccc2)N(CCCC2CCCC2)C1=N | 38.3% (active)
76 | O=C1NCCN1c1ncc([N+](=O)[O-])s1 | 19.6% (active)
77 | Cc1c(Br)c(C(=O)N2CCc3ccccc32)nn1C | 3.1% (inactive)
78 | CCCNC(=O)Cn1c(=O)/c(=C\c2ccc(-c3ccc([N+](=O)[O-])cc3)o2)s/c1=C\C(=O)C(C)(C)C | 28.6% (active)
79 | Cc1cc(/C=C2/C(=O)N(C)C(=S)N2C)ccc1N1CCCC1 | 106% (active)
80 | O=C(Nc1ccccc1)c1ccc(NCCc2ccccc2)c([N+](=O)[O-])c1 | 5.71% (inactive)
81 | Cc1ccc(C(C(=O)NC(C)(C)C)N(C(=O)c2csnn2)C2CC2)cc1 (stereo unspecified) | 100% (active)
82 | O=C(CSc1nnc(-c2ccco2)o1)NC1CCCCC1 | 6.06% (inactive)
83 | O=C(Nc1ccccc1)C1=C[C@H](c2ccc3c(c2)OCO3)C[C@H](OCCCCO)O1 | 13% (active)
84 | O=C(O)c1ccc2c(c1)S(=O)(=O)c1ccccc1C2=O | 6.82% (inactive)
85 | CCOC(=O)CNc1ccc2c(c1)OCO2 | 15.4% (active)
86 | O=C(Nc1ccc(Cl)cn1)C1CCN(S(=O)(=O)c2cccs2)CC1 | 242% (active)
87 | Cn1c(/C(C#N)=C(\O)CN2CCN(Cc3ccccc3)CC2)nc2ccccc21 | 7.65% (inactive)
88 | CC1(C)C2CCC(C2)C1(C)N=C1OC(CCl)CS1 (stereo unspecified) | 3.58% (inactive)
89 | Cc1ccc(C(=O)NCC(=O)OCC(=O)N(CC(C)C)c2c(N)n(Cc3ccccc3)c(=O)[nH]c2=O)cc1 | 8.28% (inactive)
90 | COc1ccccc1N=Cc1c(C)c(C#N)c2[nH]c3ccccc3n2c1=O | 1.91% (inactive)
91 | CN(C)c1ccc(/C=C2\SC(=O)N(CC(O)Cn3c4ccccc4c4ccccc43)C2=O)cc1 (stereo unspecified) | 14.3% (active)
